KCNQ1 act = human KCNQ1 channel potentiation or activation; 310,000 compounds, 0.35% hits; B-score at 10 µM; CHO-K1 KCNQ1, thallium flux FluxOR fluorescence; active compounds read high;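 active = fluorescence ratio B-score, a plate-corrected score, at least three library SD, with initial intensity B-score within 5 SD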
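System: Stable KCNQ1 CHO-K1 line | Incubation: 90 min dye loading and 20 min compound exposure, both at room temperature | Measure: Ratio B score | Medium: Assay buffer for compound exposure, DMSO matched across wells | Compound dosing: Single-concentration screen | Probe or stimulus: K+/Tl+ depolarizing stimulus | Measured by: Kinetic FluxOR fluorescence, 10 s baseline plus 110 s post-stimulus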
AI-2 QS modul = Vibrio harveyi AI-2 quorum sensing modulation; Vibrio harveyi JMH597 AI-2 luminescence/OD600 ratio, 9 h; active compounds read low; strain lacks LuxN and CqsS sensors; 0 = neutral-control median; activity change, % at 7.5 µM; 300,000 compounds, 0.4% hits; in the data active = activity change below about -75%, passing the limit was not always enough;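 also: luminescence divided by OD600 gain over 9 h not by final OD600 alone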
hERG rescue = compounds protecting human hERG from proarrhythmic drug block; Q12809; CHO-hERG, FluxOR thallium flux, dofetilide IC70 present; activation (rescue from dofetilide block), less the hit threshold, % at 10 µM; 310,000 compounds, 0.51% hits;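 active = activation above the mean of controls blocked by dofetilide plus 5 SD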;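 also: thallium influx through hERG after potassium depolarization seen as dye fluorescence rise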
KCC2 mod = modulates chloride dependent transport by human KCC2; 190,000 compounds, 2.2% hits; B-score of Tl+ flux slope (higher = more flux/activation; lower = inhibition) at 10 µM; Q9H2X9; KCC2 cells, thallium flux FluoZin-2 fluorescence;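 active = thallium flux slope and its plate-corrected score both differing from the plate sample mean at a set confidence after two filtering rounds, in either direction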;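 also: slope of fluorescence scaled to starting intensity during 10 to 20 s after thallium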
Target sequence (Q9H2X9 whole entry, looked up): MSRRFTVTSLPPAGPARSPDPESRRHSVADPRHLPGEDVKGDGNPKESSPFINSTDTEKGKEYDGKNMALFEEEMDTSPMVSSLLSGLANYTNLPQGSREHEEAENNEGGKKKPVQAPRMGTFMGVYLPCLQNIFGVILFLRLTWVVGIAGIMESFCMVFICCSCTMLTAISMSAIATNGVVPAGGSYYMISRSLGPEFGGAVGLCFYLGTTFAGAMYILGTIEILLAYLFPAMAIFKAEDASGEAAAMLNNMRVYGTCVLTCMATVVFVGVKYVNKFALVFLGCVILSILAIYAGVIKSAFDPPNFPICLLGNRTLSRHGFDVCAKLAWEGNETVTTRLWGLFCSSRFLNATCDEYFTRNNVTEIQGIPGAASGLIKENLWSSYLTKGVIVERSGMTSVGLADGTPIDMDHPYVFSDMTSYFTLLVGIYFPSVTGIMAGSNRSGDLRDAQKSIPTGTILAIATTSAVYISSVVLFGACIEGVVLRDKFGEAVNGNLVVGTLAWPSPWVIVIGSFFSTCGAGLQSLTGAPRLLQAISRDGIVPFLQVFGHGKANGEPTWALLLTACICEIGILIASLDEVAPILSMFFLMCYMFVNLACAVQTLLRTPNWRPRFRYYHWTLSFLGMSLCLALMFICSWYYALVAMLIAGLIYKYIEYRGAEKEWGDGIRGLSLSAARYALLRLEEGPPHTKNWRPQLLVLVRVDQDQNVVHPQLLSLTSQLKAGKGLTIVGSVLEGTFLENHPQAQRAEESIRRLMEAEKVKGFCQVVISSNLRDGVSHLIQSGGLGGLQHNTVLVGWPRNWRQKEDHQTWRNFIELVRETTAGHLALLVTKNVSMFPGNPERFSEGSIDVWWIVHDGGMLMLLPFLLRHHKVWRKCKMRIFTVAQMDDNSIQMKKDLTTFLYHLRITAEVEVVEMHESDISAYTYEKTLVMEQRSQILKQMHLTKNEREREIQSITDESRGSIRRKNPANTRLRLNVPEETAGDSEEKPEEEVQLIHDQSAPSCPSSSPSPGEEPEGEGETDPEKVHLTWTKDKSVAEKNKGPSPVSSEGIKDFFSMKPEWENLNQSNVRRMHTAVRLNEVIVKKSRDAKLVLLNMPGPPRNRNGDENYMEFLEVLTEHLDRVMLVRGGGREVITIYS
Mot1-301 SUMO = SUMOylation pathway inhibition by Mot1-301 growth rescue | S. cerevisiae Mot1-301 growth rescue, ATP luminescence, 38.5C; percent above DMSO median, 100 means doubled | growth rescue, % at 18.8 µM | 320,000 compounds, 1% hits;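 active = every valid replicate shows activation above 250% relative to neutral control wells; inactive = the rest, any valid replicate at or below 250%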;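 also: OY570 slx delta 5 strain wells were the positive control but not used for scaling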
KCNQ1 block = blocks the human KCNQ1 potassium channel; P51787; CHO-K1 KCNQ1, FluxOR thallium flux fluorescence; active compounds read high; B-score at 10 µM; 310,000 compounds, 1.3% hits; AID 2642;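 active = compounds whose thallium flux B-score, printed positive for inhibition, exceeds three library SD while starting fluorescence stays within three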;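 also: channel opened by potassium depolarization with thallium stimulus after 20 min compound exposure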
Active calls of the source: *; i = inactive; / = not tested or not shown; + = active, no number. Most compounds without a hit are left out; they make up all but 4.2% or so of the library.

SMILES	KCNQ1 act	AI-2 QS modul	hERG rescue	KCC2 mod	Mot1-301 SUMO	KCNQ1 block
N#Cc1cc([N+](=O)[O-])c(-n2nnc3ccccc32)c([N+](=O)[O-])c1	i	90	-24	0.69	-1	8*
O=C(NCCCN1CCCCC1)c1ccc(CS(=O)c2ccc(F)cc2)o1 (configuration not stated)	i	1	-7	/	2	i
CC1(C)C(C=C(Cl)Cl)C1C(=O)Nc1ccc([N+](=O)[O-])cc1 (configuration not stated)	/	/	/	-0.69	122	/
Cc1ccc(N2C(=N)/C(=C3/Nc4ccccc4S3)C(c3ccccc3)C2=O)cc1 (configuration not stated)	/	/	/	-0.38	10	/
Cc1ccc(C(=O)Sc2cccccc2=O)cc1	15*	11	5.5*	/	25	i
Cc1cc(C)c2c(=O)[nH]c(SCc3ccc([N+](=O)[O-])cc3)nc2n1	i	4	-8	0.19	423	i
Cc1cc(/C=C2\C(=N)N3N=C(c4ccco4)SC3=NC2=O)c(C)n1Cc1ccccc1	12*	26	-4	3.2	-1	i
O=C(CCn1c(=O)[nH]c2ccsc2c1=O)NCc1ccc(F)cc1	i	10	-8	1.3	451*	i
CC1CC(C)CN(C(=O)CCC(=O)Nc2nnc(C3CCCCC3)s2)C1 (configuration not stated)	i	22	-6	/	234	i
O=C(NCCc1ccccc1)[C@@H]1CC=C[C@@H]2CCN(C3CCCCC3)C(=O)[C@@H]21	i	-3	-5	/	395	i
COc1cc(/C=C2\SC(=Nc3ccccc3)N(CCc3c[nH]c4ccccc34)C2=O)ccc1OC(C)C(=O)O (configuration not stated)	i	37	-11	-0.26	-10	i
Cc1ccc2c(=O)c(C(=O)NCc3cccs3)c[nH]c2c1	i	-7	4.8*	0.0046	-3	i
CCn1c(SCC(=O)Nc2ccc(C)cc2)nnc1-c1ccc(O)cc1	i	9	-17	0.85	4	i
COCCn1c(=S)[nH]c2sc3c(c2c1=O)CCC(C)C3 (configuration not stated)	60*	21	27*	/	96	i
Cc1ccc(-c2nn(CC(=O)O)c(=O)c3ccccc23)cc1	i	22	-4	-0.66	20	i
CC(NC(=O)C1CCC(CNS(=O)(=O)c2ccc3c(c2)C(C)(C)C(=O)N3C)CC1)c1ccccc1 (configuration not stated)	i	7	-11	/	-20	i
Cc1cc(C)c(C(=O)c2ccc(C(=O)N3CCCCC3)cc2)c(C)c1	i	19	14*	/	-6	i
CCCCCCCC/C=C\CCCCCCCC(=O)O	i	35	13*	-0.0013	150	i
O=C(NNC(=O)c1ccc(O)cc1O)c1ccc(Cl)cc1	i	15	-12	/	-4	6*
Clc1ccc2[nH]cc(-c3nnnn3-c3ccccc3)c2c1	i	18	0	-0.15	-5	i
CCN(CC)CCCn1c2c(c(SCC(=O)Nc3ccc(OC(F)(F)F)cc3)nc1=O)CCC2	i	13	-13	/	-1	i
CC(C)Cn1c(/C=N/Nc2nc3ccccc3[nH]2)nc2ccccc21	i	24	-4	-0.14	/	11*
O=C(Nc1ccc2c(c1)CCC2)c1ccccc1	i	13	-11	-0.3	-11	i
O=C(Nc1ccccc1F)c1ccc(-c2cccc([N+](=O)[O-])c2)o1	i	11	-5	/	3	i
CN1C(=O)c2cccc3c(Br)ccc(c23)C1=O	i	13	-8	/	0	i
SMILES	KCNQ1 act	AI-2 QS modul	hERG rescue	KCC2 mod	Mot1-301 SUMO	KCNQ1 block
COc1ccc(CN(C(=O)c2nsc(Cl)c2Cl)C(C(=O)NC2CCCC2)c2ccc(C)cc2)cc1 (configuration not stated)	i	27	-18	-0.5	12	11*
O=c1ccccn1CCOc1ccccc1Cl	i	-34	5.3*	0.68	2	i
CC(C)NC(=S)n1cc(C(=O)c2cc(Cl)cc(Cl)c2O)cn1	i	40	-8	/	-1	i
Cc1ccc2nc(/C(C#N)=C\c3ccc(N4CCCCC4)c([N+](=O)[O-])c3)[nH]c2c1	i	19	-18	1.4	11	8*
COc1ccc(N2C(C(C)=O)=NN(c3ccccc3)C2c2cccs2)cc1 (configuration not stated)	i	25	-9	0.99	-2	7*
Cc1ccc([N+](=O)[O-])cc1N/C=C1\CCCCC1=O	i	10	-2	-0.024	+	i
O=C1CN(C(=O)COC(=O)c2ccc(Br)o2)c2ccccc2N1	/	/	/	/	5	/
CCc1ccc(C(=O)NNc2ccc(F)cc2)cc1	i	-19	-11	0.0048	319*	i
Cc1ccc(N=Cc2cc(Br)cc(Cl)c2O)cc1	i	53	-5	0.89	77	i
COc1ccccc1[C@]1(C)ON(c2ccccc2C(F)(F)F)C1=O	/	/	/	/	296*	/
CC(=O)n1cc([C@H]2C=C(C(=O)NCc3ccccc3)O[C@@H](OCc3ccc(CO)cc3)C2)c2ccccc21	i	4	-10	-2.8*	-8	i
COC(=O)c1sccc1NC(=O)c1ccc(OC)cc1OC	i	10	-4	0.95	420*	i
Cc1ccc(S(=O)(=O)CCN2CCC(n3cccc3)CC2)cc1	i	17	-6	/	-26	i
Cc1nc(NC(=O)CSc2nnc(Cn3nnc4ccccc43)n2C)sc1C	i	35	-2	0.46	-5	i
CCOC(=O)C1CCN(CC(C)(C)NS(=O)(=O)c2ccc(C)cc2)CC1	i	32	-2	/	46	i
Cc1cccc(NC(=O)C(C)OC(=O)c2ccccc2NS(=O)(=O)c2cc(C)c(C)c([N+](=O)[O-])c2)c1 (configuration not stated)	i	18	-13	-0.85	5	9*
COc1ccc(/C=C/C(=O)NC(=S)NNC(=O)c2ccco2)cc1	i	13	-12	11*	-24	i
S=c1[nH]nc(-c2ccco2)n1/N=C/c1c(Cl)cccc1Cl	i	8	-9	1.9	5	i
c1ccc(Oc2cc(-c3ccccc3)nc(-c3ccccc3)n2)cc1	i	21	-12	0.47	-9	i
CC1(C)Cc2ccccc2C2=C(C(=O)N3CCCCCC3)C(=O)C(=O)N21	i	10	-14	0.12	307*	i

Source: PubChem (several laboratories)
